Results collected from several papers.
Protocols differ between the studies behind these lines. pIC50: −log10 of the molar value.
Cell line: HEK293
Effect on: cell growth or viability

Structure (SMILES) | technique | tested at | time | quantity | value
CO[C@H]1C[C@@H](C[C@H](C)[C@H]2CC(=O)[C@@H](C)/C=C(\C)[C@H](O)[C@H](OC)C(=O)[C@@H](C)C[C@@H](C)/C=C/C=C/C=C(\C)[C@H](OC)C[C@H]3CC[C@H](C)[C@](O)(O3)C(=O)C(=O)N3CCCC[C@@H]3C(=O)O2)CC[C@@H]1OCCO (racemic) | MTT |  | 24 h | CC50 | 63.7 µM
CC/C(=C(\c1ccccc1)c1ccc(OCCN(C)C)cc1)c1ccccc1 | resazurin |  | 20 h | CC50 | 9 µg/mL
CC(C)(O)c1coc(S(=O)(=O)NC(=O)Nc2c3c(cc4c2CCC4)CCC3)c1 | MTT | 10 µM | 4 h | viability | 95.2%
Cc1ccc2oc(-c3cc(NC(=O)Cc4ccccc4)ccc3Cl)nc2c1 | MTT |  | 24 h | CC50 | > 400 µM
O=P(O)(O)c1cc2c(O)c(c1)Cc1cc(P(=O)(O)O)cc(c1O)Cc1cc(P(=O)(O)O)cc(c1O)Cc1cc(P(=O)(O)O)cc(c1O)Cc1cc(P(=O)(O)O)cc(c1O)Cc1cc(P(=O)(O)O)cc(c1O)Cc1cc(P(=O)(O)O)cc(c1O)Cc1cc(P(=O)(O)O)cc(c1O)C2 | MTT |  | 24 h | CC50 | 608 µM
CCn1cc(C(=O)NCCNCCO)c(=O)c2cc(OC)c(OCc3cc(F)cc(F)c3)cc21 | resazurin |  | 20 h | CC50 | > 32 µg/mL
CC1c2cc(c(O)cc2O)C(C)c2cc(c(O)cc2O)C(C)c2cc(c(O)cc2O)C(C)c2cc1c(O)cc2O (stereo not drawn) | ATP luminescence |  | 24 h | CC50 | 21.2 µM
Cc1c2ccncc2c(C)c2c1[nH]c1ccc(OCCN(C)C)cc12 | MTS |  |  | pIC50 | 5.50
C[C@@H](c1cc(Cl)cc(Cl)c1)N(C)c1ncc2c(N)nc(N)nc2n1 | MTT |  | 24 h | CC50 | 31.2 µM
